The list is not random: actives were taken first. Their share in the collection is about 4.3%.
SR-BI HDL uptake: mouse SR-BI HDL lipid transfer inhibition. ldlA[mSR-BI] CHO cells, DiI-HDL uptake fluorescence, 3 h. Q61009. 0.96% of 320,000 active. AID 488896. inhibition, % at 12.5 µM;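 active means mean replicate inhibition of at least 70% and a set share of replicates each scoring 70 or more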;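 further: 0% = median of neutral control wells and 100% = median of positive control wells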
SMARCA2 activ: SMARCA2 function activation, primary screen; 1% of 370,000 active; MG213 cells, MMTV-luciferase reporter, dexamethasone, overnight; activation, % at 9.1 µM; in the data active means activation above about 7.8%;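 further: 0% = vehicle wells and 100% = reference activator wells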
AHR activator: human AHR activation; AID 2796; P35869; activation, % at 5 µM; AHR-responsive luciferase reporter cells, luminescence; 2.5% of 320,000 active; in the data active means activation above about 47%;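 further: 0% = vehicle wells and 100% = reference agonist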
SR-BI uptake up: activators of SR-BI mediated HDL lipid uptake; CHO ldlA[mSR-BI] cells, DiI-HDL uptake fluorescence, 3 h; 100 = double the neutral-control signal; activation, % at 12.5 µM; 0.096% of 320,000 active; AID 504775;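 active means mean replicate activation of at least 60% and every replicate at or above 60%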;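 further: 0% = median plate neutral-control signal and 100% = twice that signal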
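Test system: SR-BI-overexpressing, LDLR-lacking CHO cells. Measured by: DiI fluorescence, bottom read. Medium: Ham's F12 with 0.5% BSA, HEPES 25 mM, pH 7.4. Timing: 3 h uptake period with compound, 37 °C.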
Lipid droplet: hepatic lipid droplet formation modulation; AML12 mouse hepatocytes, oleate lipid droplets, BODIPY imaging; 0.4% of 240,000 active; inhibition, % at 6.5 µM; AID 1656;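 active means lipid droplet intensity inhibited by at least 50%, with more than 500 cells counted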
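Assay system: AML12 hepatocytes (mouse) / Also added: 100 µM oleic acid challenge / Times: overnight treatment with compound plus oleate / Detection: high-content imaging of BODIPY-stained droplets and DAPI nuclei / Evaluation: % inhibition of lipid droplet signal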
Yeast superoxide: caloric restriction mimetics inhibiting age-related superoxide in yeast; S. cerevisiae aged cells, superoxide DHE fluorescence; stronger effect = lower value; superoxide response (% of plate mean), % at 10 µM; 0.18% of 330,000 active;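 active means superoxide response under a set limit, about three screen SD below normal, cut at about 65% in these data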;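 further: yeast aged for seven days with compound at 30 °C before DHE staining; 100% = average MFI of all compound-treated wells on the plate with controls excluded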
Active calls of the source: *; nt = not tested or not shown.

SMILES	SR-BI HDL uptake	SMARCA2 activ	AHR activator	SR-BI uptake up	Lipid droplet	Yeast superoxide
COc1cc(NC(C)=O)ccc1-c1cc2ccccc2oc1=O	24	-1	29	-24	6	82
Cc1ccc(NC(=O)c2ccc3nc[nH]c3c2)nc1	15	4	39	-15	5	106
CCc1nc(-c2ccc(OC)c(OC)c2)cc2cc(OC)c(OC)cc12	56	-1	24	-56	-1	99
Cc1nn(-c2ccccc2)c2sc(C(=O)NNC(=O)COc3cccc4ccccc34)cc12	7	-1	34	-7	nt	110
Cc1cccc2c(N=O)c(O)n(CCc3ccccc3)c12	5	-1	67*	-5	-3	147
Cc1ccc(-c2csc(=Nc3cccnc3)n2CCCN2CCCC2=O)cc1C	-74	-4	13	74*	-4	102
NC(=O)c1oc2ccccc2c1NC(=O)c1ccccc1	28	0	69*	-28	11	104
O=C(CSc1nnc(NC(=O)c2ccccc2Cl)s1)Nc1ccc2c(c1)oc1ccccc12	nt	11*	30	nt	6	109
Cc1ccc(Nc2ncnc3ccccc23)cc1	-1	3	65*	1	46	77
CON(C)C(=O)/C=C/CCCCNC(=O)OC(C)(C)C	-63	1	-5	63*	nt	85
CCC1=[N+](CC(=O)c2ccc(C)cc2)CCn2c(C)ccc21	-29	-4	71*	29	-25	94
Cc1cc(C(=O)Nc2ccccc2N2CCOCC2)ccc1[N+](=O)[O-]	40	4	72*	-40	15	108
CN(C)S(=O)(=O)Oc1ccsc1C(=O)Nc1cccc(Cl)c1Cl	56	-3	60*	-56	nt	97
COC(=O)[C@]12C[C@H](CC(=O)NCc3cccc(C(F)(F)F)c3)C(=O)N(Cc3ccco3)C1=C[C@H](COCc1ccccc1)O[C@@H]2C	nt	0	nt	nt	nt	nt
COC(=O)[C@]12C[C@H](CC(=O)N3CCCC3)C(=O)N(Cc3ccco3)C1=C[C@H](C(C)(C)C)O[C@@H]2C	nt	0	nt	nt	nt	nt
CCOC(=O)c1c(C)[nH]c2ccc(O)cc12	22	-1	65*	-22	nt	99
N/C(=N\OC(=O)c1ccc(F)cc1)c1ccc(Br)cc1	5	2	52*	-5	-5	113
Cc1cc(N2CCCCC2)nc2c(C)cccc12	24	0	3	-24	-14	81
O=C(COC(=O)c1cc(S(=O)(=O)N2CCCCC2)ccc1Cl)NC1CCCCC1	nt	-1	nt	nt	nt	nt
CN1/C(=C\C(=O)COc2ccc3c(c2)OCO3)C(C)(C)c2ccccc21	0	-4	56*	0	-44	101
Cc1cnc(NC(=O)c2cc3c(C)nn(-c4ccccc4)c3s2)s1	76*	-1	61*	-76	4	114
CCc1ccc2c(c1)C(c1ccc([N+](=O)[O-])cc1)=NNC(c1ccc(C)cc1)=N2	75*	-4	7	-75	-8	105
O=C(OC12CCCN(C1)/C(=C/c1ccc(Cl)cc1)C2)c1ccc(F)cc1 (configuration not stated)	nt	-3	nt	nt	nt	nt
CN(C)c1ccc(N=C/C=C2\N(C)c3ccccc3C2(C)C)cc1	-1	1	150*	1	nt	104
COC(=O)C1=C(C)N(Cc2ccc(C(F)(F)F)cc2)C(=NCc2ccc3c(c2)OCO3)NC1c1ccccc1C(F)(F)F (configuration not stated)	nt	2	nt	nt	nt	nt
SMILES	SR-BI HDL uptake	SMARCA2 activ	AHR activator	SR-BI uptake up	Lipid droplet	Yeast superoxide
Cc1cccc(OCC(C)CN2CCC(C(O)(c3ccccc3)c3ccccc3)CC2)c1 (configuration not stated)	nt	-6	nt	nt	nt	nt
COc1ccccc1N=Nc1ccc(O)c2ncccc12	22	2	51*	-22	3	95
CCN(CC)C(=O)CC[C@H]1CC[C@]2(CCCN(Cc3ccc(OC)cc3)C2)O1	nt	-2	nt	nt	nt	nt
O=C(c1ccc2c(c1)OCO2)[C@@H]1[C@@H]2C(=O)N(C3CCCCC3)C(=O)[C@@H]2C2c3ccccc3C=CN21 (some centres not stated)	0	-1	nt	0	nt	nt
COc1ccccc1OCCCn1c(=O)oc2ccc(C)cc21	7	1	60*	-7	nt	75
COc1ccc(Nc2ncnc3ccc(C)cc23)cc1	13	0	55*	-13	-12	92
O=C(NCc1ccc(Cl)cc1)OCCN1C(=O)CCC12CCC(c1ccccc1)CC2 (configuration not stated)	nt	-4	nt	nt	nt	nt
O=C(NCCc1c[nH]c2ccccc12)OCc1cn(-c2ccc(F)cc2)nn1	nt	-2	nt	nt	nt	nt
O=[N+]([O-])c1cccc(N=NNc2cccc([N+](=O)[O-])c2)c1	nt	3	nt	nt	nt	nt
O=C(O)Cc1sc(Nc2cccc3ccccc23)nc1-c1ccccc1	23	-4	61*	-23	nt	98
COc1cc(NC(=O)c2ccco2)ccc1NC(=O)c1ccccc1Cl	64	1	-4	-64	5	82
CCOc1ccccc1NC(=O)N1CCCC1C(=O)Nc1nnc(CC)s1 (configuration not stated)	2	-4	0	-2	-1	89
Cc1onc(-c2ccc(Cl)cc2)c1-c1ccn(S(=O)(=O)c2cccc(Cl)c2)n1	nt	-6	nt	nt	nt	nt
CC1CCc2c(sc3nc(SCC(=O)NCc4ccco4)nc(N)c23)C1 (configuration not stated)	4	2	9	-4	nt	89
Cc1ccsc1C(=O)NNC(=O)C1C2C=CC(C2)C1C(=O)O (configuration not stated)	-20	9.0*	7	20	-3	93
Cc1c(C(=O)NCC(c2ccco2)N(C)C)oc2c(Cl)cccc12 (configuration not stated)	9	-1	48*	-9	nt	91
C/C(=N\Nc1cccc2cccnc12)c1ccc[nH]1	56	7	51*	-56	nt	91
CCC(C)(C)C(=O)N1CCC(C(=O)NC2CCCc3ccccc32)CC1 (configuration not stated)	nt	3	nt	nt	nt	nt
O=C(C[n+]1ccc(-c2cc(C(=O)Nc3cccc(C(F)(F)F)c3)c3ccccc3n2)cc1)c1cccc([N+](=O)[O-])c1	87*	0	4	-87	-28	110
O=S(=O)(Nc1ncccn1)c1ccc(F)cc1	-5	-3	nt	5	-8	95
CC(/C=N/Nc1nc2ccccc2[nH]1)=C\c1ccccc1	14	7	38	-14	11	126
O=C(Nc1ccccc1)Nc1nnc(-c2cccs2)s1	-4	1	115*	4	-1	101
O=C(CCCn1c(=O)oc2ccccc21)Nc1ccccc1	-17	0	nt	17	nt	nt
O=C(N[C@@H](Cc1cccnc1)C(=O)N1CCC[C@H]1C(=O)NC1CCCC1)c1ccccc1	nt	-3	nt	nt	nt	nt
CC(=O)C1=C(C)N(Cc2ccc(F)cc2)C(=S)NC1c1ccccc1 (configuration not stated)	nt	-2	nt	nt	nt	nt
O=C(Nc1ccccc1)N1CCCC(c2nc(-c3cccs3)no2)C1 (configuration not stated)	-4	nt	70*	4	nt	73
CN1CCN(C(=O)c2ccc3c(c2)S(=O)(=O)c2ccccc2C3=O)CC1	-24	0	2	24	10	114
COc1cc(/C=C/C(=O)Nc2ccncc2)cc(OC)c1OC	36	0	6	-36	1	89
